From PubChem
In the library only some 1.9% were active in any assay of this set; here they are far more common.
b-catenin transl – modulators of beta-catenin nuclear translocation, primary screen, imaging, HeLa cells, immunofluorescence, high-content | 190,000 compounds, 0.3% hits | nuclear translocation activity, % at 5 µM;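 active = nuclear translocation activity above 50% at 5 µM, with a well cell count of 50 or more; inconclusive = wells under 50 cells across six images, flagged as toxic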;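 note: per-cell ratio of nuclear to cytoplasmic median beta-catenin stain intensity; plate controls were DMSO negative control for no effect and GSK-3 inhibitor IX positive control for full effect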
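Test system: human HeLa cell line; Doses: 5 µM primary, 0.02–20 µM confirmation; Incubation: 24 h compound exposure, 37°C; Detection: beta-catenin immunofluorescence imaging with DAPI; Read-out: beta-catenin nuclear/cytoplasmic ratio, % activation.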
ROMK primary – ROMK potassium channel modulators, primary screen, cell-based, thallium flux, MLSMR library; ATP-sensitive inward rectifier potassium channel 1 (Homo sapiens), P48048; Tet-inducible ROMK, thallium flux fluorescence; actives lie on both sides; B-score at 10 µM; 130,000 compounds, 2% hits; AID 1918, 2009;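 active = signal ratio slope over the read window, or its plate-corrected B-score, at least 3 SD from the plate mean, either direction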;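 note: B-score of the F/F0 ratio slope over 7 to 12 s after thallium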
Target sequence (P48048 whole entry, looked up): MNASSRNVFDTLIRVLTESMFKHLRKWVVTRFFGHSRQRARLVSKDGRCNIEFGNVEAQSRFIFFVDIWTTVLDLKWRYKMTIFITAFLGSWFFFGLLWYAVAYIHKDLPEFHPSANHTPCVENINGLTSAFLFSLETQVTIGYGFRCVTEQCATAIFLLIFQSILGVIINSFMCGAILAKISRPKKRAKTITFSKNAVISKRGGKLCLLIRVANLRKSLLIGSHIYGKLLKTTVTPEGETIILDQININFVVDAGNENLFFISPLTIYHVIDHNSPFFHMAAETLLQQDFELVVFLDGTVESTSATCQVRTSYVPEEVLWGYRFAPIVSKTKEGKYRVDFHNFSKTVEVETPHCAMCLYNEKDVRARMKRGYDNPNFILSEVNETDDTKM
MT stabilizer – microtubule stabilizers in HeLa cells, primary screen, imaging, high-content imaging; HeLa tubulin immunostaining HCS, 24 h; share of cells brighter than vehicle mean+2SD; % tubulin-high responders, % at 10 µM; 200,000 compounds, 0.83% hits;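 active = plate Z-score above 3 for both tubulin-high and condensed-nucleus cell shares, with cell loss under 80%, at 10 µM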;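 note: anti alpha tubulin signal scored within the nucleus-defined area of each cell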
ROMK retest – ROMK channel modulator hit retest, confirmation, cell-based, thallium flux, duplicate, resupplied hits; shares compounds with ROMK primary; fluorescence ratio; active compounds read low; normalized thallium flux (F/F0 slope) at 10 µM; 3,000 compounds, 54% hits; AID 1917, 2009;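 active = Flux at 10 µM at least 3 SD below or above vehicle control mean in one or both replicates; inconclusive = no clear call, values can overlap the other calls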
Numbers without * were called inactive; u = inconclusive; x = no result given.

SMILES	b-catenin transl	ROMK primary	MT stabilizer	ROMK retest
Cc1cc(-c2csc(NC(=O)c3ccc(C#N)cc3)n2)c(C)n1Cc1ccccc1	3	x	2	x
NNC(=O)CCn1c2ccccc2c2ccccc21	0	-0.59	5	x
Cc1cc(C)cc(NC(=O)Cn2nnc3ccccc3c2=O)c1	2	1	1	x
CCOC(=O)C1C(c2cccs2)NC(=O)NC1(O)C(F)(F)F (configuration not stated)	-1	1.7	2	x
COc1ccc(-n2c(C)cc(C)c(C(C)=O)c2=S)cc1	x	-0.81	7	x
CCc1ccc(S(=O)(=O)NCc2csc(C)n2)s1	1	-0.05	3	x
O=C(c1cnn2c(C(F)F)cc(-c3ccccc3)nc12)N1CCc2ccccc21	2	0.81	5	x
O=C(CCC(=O)c1cccs1)NCC(=O)Nc1ccc(F)c(F)c1F	0	-0.8	4	x
CCC1Oc2ccc(C)cc2N(CC(=O)N(Cc2cccnc2)Cc2ccc(C)o2)C1=O (configuration not stated)	0	x	2	x
CC(=NCc1cccc(Cl)c1)c1nc(-c2ccco2)oc1O	-3	-1.2	6	x
CCc1ccc(N2CC(C(=O)Nc3cc(C)on3)CC2=O)cc1 (configuration not stated)	1	-0.066	2	x
CC(C)CN1CN(Cc2ccccc2)CNC1=S	-1	0.18	3	x
O=C(NCc1ccco1)C1CC(c2cc(C(F)(F)F)cc(C(F)(F)F)c2)=NO1 (configuration not stated)	92*	x	x	x
CCCCNC(=O)C(C#N)c1nc2ccccc2nc1N1CCN(Cc2ccc3c(c2)OCO3)CC1 (configuration not stated)	x	-0.021	x	x
O=C(CN1CCC(c2nc3ccccc3s2)CC1)NCc1ccccc1	1	-3*	2	0.073
O=C(N/N=C/c1cccc([N+](=O)[O-])c1)C1CC1c1ccccc1 (configuration not stated)	0	-0.11	6	x
CC(/C=N/NC(=O)CN1CCN(Cc2ccc(Cl)cc2)CC1)=C\c1ccco1	-2	-0.061	3	x
Cc1ccccc1-n1nnnc1SCC(=O)N(C)C1CCS(=O)(=O)C1 (configuration not stated)	-3	-0.081	2	x
O=C(Nc1ccn(Cc2ccc(Cl)cc2)n1)c1ccc2c(c1)OCO2	-4	x	3	x
O=C(c1ccccc1)c1cc([N+](=O)[O-])ccc1N1CCCC1	8	x	3	x
NC(=O)CC[C@H](NC(=O)c1ccc(F)cc1)C(=O)OCC(=O)Nc1ccc(N2CCOCC2)cc1	5	0.65	5	x
Cc1ccccc1NC(=S)N(Cc1ccccc1)Cc1cccnc1	-5	-0.64	2	x
CNC(=S)SCCOc1ccccc1C	-1	x	6	x
Cc1c(CCOC(=O)CC23CC4CC(CC(C)(C4)C2)C3)sc[n+]1CC(=O)c1ccccc1	1	-4.1*	2	0.047*
Cc1ccc(S(=O)(=O)Nc2cc3c(C(=O)Nc4ccccc4)c(C)oc3c3ccccc23)cc1	3	x	3	x
SMILES	b-catenin transl	ROMK primary	MT stabilizer	ROMK retest
O=C1NC(=O)/C(=C/c2cccc([N+](=O)[O-])c2)N1	2	x	x	x
C=CCn1c(=S)[nH]c2nc3c(cc2c1=O)CCCC3	x	x	3	x
Cc1ccc(C(=O)N/C(=C/C=C\c2ccccc2)C(=O)NCc2ccco2)cc1	0	x	4	x
CC(=O)c1cccc(Nc2cc(C)nc3c(C)cc(C)cc23)c1	-3	-0.95	2	x
Cc1nc(CS(=O)(=O)c2ccc(Cl)cc2)sc1C(=O)O	-2	x	x	x
Cc1ccccc1NC(=O)NCCN1C(=O)C2C3C=CC(C3)C2C1=O (configuration not stated)	0	x	4	x
COc1ccc(C(C)=O)cc1COc1ccc(F)cc1	1	-0.049	3	x
CCOC(=O)c1cnc2ccccc2c1NCCc1ccc(OC)c(OC)c1	2	-2	2	x
COc1ccc(S(=O)(=O)N(C)CC(=O)NCCC2=CCCCC2)cc1OC	0	0.12	1	x
Cc1cc(C(=O)OCC(=O)NCc2ccco2)c(C)n1-c1ccc(F)cc1	82*	5.1*	17*	0.09
CCOc1ccccc1NC(=O)COC(=O)c1cc[n+]([O-])cc1	-2	x	x	x
CC(NC(=O)CC12CC3CC(CC(C3)C1)C2)C(=O)O (configuration not stated)	-2	2.1*	3	0.091
CC1CN(c2ccc([N+](=O)[O-])c(NCCOc3ccccc3)c2)CCN1 (configuration not stated)	3	-2.5*	1	0.062*
O=C(O)CC(CNS(=O)(=O)c1ccccc1)c1ccccc1 (configuration not stated)	0	x	4	u
CC(=O)N=c1c(C#N)cc2c(=O)n3cccc(C)c3nc2n1CCCOC(C)C	-2	x	x	x
COC(=O)c1ccc(NC(=S)NNC(=O)c2ccccc2)cc1	-1	0.94*	1	0.082
Cc1ccc(-c2csc3ncnc(N4CCc5ccccc5C4)c23)cc1	-2	x	6	x
O=C(CN1CCN(Cc2ccccc2)CC1)Nc1ccccc1-c1ccccc1	1	-3.7*	3	u
N=c1c(C(=O)NC2CCCC2)cc2c(=O)n3ccccc3nc2n1C1CCCC1	-2	x	4	x
CC(C)N1CCN(Cc2ccc(C#CCCO)cc2)CC1CCO (configuration not stated)	1	-0.016	3	x
CCOC(=O)/C(C#N)=C(\O)c1ccc(NC(=O)c2ccc([N+](=O)[O-])cc2)cc1	-1	0.79	x	x
CC(=O)Cc1cc2cc([N+](=O)[O-])ccc2oc1=O	2	x	x	x
Cc1ccc(SC(C)c2nc(-c3ccncc3)no2)cc1 (configuration not stated)	x	-3.1*	3	0.067*
CCOC(=O)/C(C#N)=C\C1=C(N2CCOCC2)CC(C)(C)OC1	-5	-0.62	1	x
Cc1cc(C)cc(Oc2ccc(NC(=O)C3CC=CCC3C(=O)O)cc2)c1 (configuration not stated)	-4	-0.56	3	x
SMILES	b-catenin transl	ROMK primary	MT stabilizer	ROMK retest
O=C(O)C1CCCCC1C(=O)NCCc1ccncc1 (configuration not stated)	1	2.4*	3	0.073
CCNc1nc(NCC)nc(N(C)N)n1	x	x	3	x
COc1ccc(N(C(=O)Cn2nnc3ccccc32)C(C(=O)NCc2ccco2)c2ccc(C)o2)cc1 (configuration not stated)	-1	-0.62	4	x
O=C(NNc1nc2cc3c(cc2s1)OCO3)c1cccc(F)c1	-4	0.7	6	x
O=C(O)c1cccc(-c2ccc(/C=c3/sc4nc5ccccc5n4c3=O)o2)c1	8	x	x	0.04*
Oc1oc(C=Nc2ccc(F)cc2F)c2ccccc12	0	0.2	2	x
COc1ccc(S(=O)(=O)N(C)CC(=O)NCCC2=CCCCC2)cc1	-4	x	10	0.069*
O=C(N/C(=C\c1ccc(-c2ccccc2)o1)C(=O)N1CCOCC1)c1ccccc1	0	-3*	1	x
